From PubChem
Most compounds without a hit are left out; they make up all but 2.1% or so of the library.
APJ antagonist = APJ receptor antagonism; P35414; CHO-K1 APJ beta-arrestin complementation, luminescence; inhibition, % at 20 µM; 0.32% of 330,000 active; AID 2521;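 active = inhibition above about 40% at 20 µM, limit read from the data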;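 note: cells challenged with 10 nM apelin-13 agonist together with compound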
APJ agonist = APJ receptor agonism | P35414 | CHO-K1 APJ PathHunter beta-arrestin, luminescence; 0% DMSO wells, 100% apelin | activation, % at 20 µM | 0.11% of 330,000 active | AID 2520;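 active = activation more than six SD over the plate average, tested at 20 µM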
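system = engineered CHO-K1 APJ arrestin reporter cells | input = 1000 cells per well | timing = overnight seeding, 90 min compound at 25 °C, 1 h detection | measured by = enzyme-fragment complementation luminescence | read-out = beta-arrestin recruitment to APJ as agonist activity, luminescent signal | control set = negative DMSO alone, positive Apelin-13 at 10 nM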
m5-HT2A agonist = mouse HTR2A agonism via beta-arrestin recruitment. P35363. CHO-K1 mHTR2A beta-arrestin complementation, luminescence; percent of 30 µM serotonin response. activation, % at 7.6 µM. 0.66% of 360,000 active. AID 624169;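 active = activation above a run cutoff, the mean activation of all tested compounds plus 3 SD, cut at about 14% in these data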
Target sequence (P35363 whole entry, looked up): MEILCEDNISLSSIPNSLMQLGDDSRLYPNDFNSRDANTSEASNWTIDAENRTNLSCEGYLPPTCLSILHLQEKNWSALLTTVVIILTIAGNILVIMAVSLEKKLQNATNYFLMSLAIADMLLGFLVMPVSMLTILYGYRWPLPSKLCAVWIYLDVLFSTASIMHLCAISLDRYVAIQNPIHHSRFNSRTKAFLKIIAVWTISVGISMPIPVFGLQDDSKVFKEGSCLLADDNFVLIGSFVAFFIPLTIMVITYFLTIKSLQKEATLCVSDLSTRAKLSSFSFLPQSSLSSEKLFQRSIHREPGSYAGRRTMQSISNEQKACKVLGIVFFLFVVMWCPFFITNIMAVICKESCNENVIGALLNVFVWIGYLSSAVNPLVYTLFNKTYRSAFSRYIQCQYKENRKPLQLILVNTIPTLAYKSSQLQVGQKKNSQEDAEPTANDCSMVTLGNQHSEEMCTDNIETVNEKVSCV
CXCR6 inh = inhibitors of human CXCR6 receptor; 0.36% of 360,000 active; O00574; CHO-K1 PathHunter CXCR6 beta-arrestin, luminescence; inhibition, % at 20 µM; in the data active = inhibition above about 34%, passing the limit was not always enough;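 note: antagonist mode with CXCL16 agonist at 10 nM final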
EBI2 block = antagonists of human EBI2 receptor; P32249; EBI2 beta-arrestin recruitment, luminescence, 7a,25-OHC stimulated; inhibition, % at 5 µM; 0.81% of 360,000 active; AID 651636; in the data active = inhibition above about 38%;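 note: enzyme fragment complementation signal reports receptor beta-arrestin coupling in cells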
CCR6 antagonist = antagonists of human CCR6 receptor; inhibition, % at 20 µM; 0.49% of 340,000 active; P51684; AID 493098; CHO-K1 CCR6 PathHunter beta-arrestin, luminescence, CCL20-stimulated;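 active = compounds whose inhibition of the agonist-driven luminescence signal at 20 µM reaches about 50%, limit read from the data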;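 note: cells stimulated with CCL20 at 14 nM final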
APJ antag confirm = confirmation of human APJ apelin receptor antagonists; shares compounds with APJ antagonist; APJ beta-arrestin recruitment, luminescence, antagonist mode; inhibition, % at 20 µM; 66% of 950 active; AID 2766; in the data active = inhibition above about 50%
Each line names hits and unclear results; the compound was inactive in the other large screens (follow-up assays come after a bar, where shown).

CCn1nccc1NC(=O)c1ccc2sc([C@@H]3O[C@H](CO)[C@H](O)[C@H](O)[C@H]3O)nc2c1	none (no result: APJ antagonist, APJ agonist, CCR6 antagonist)
CCC(C)CN1C(=O)CSCC1(C)C(=O)Nc1c(C)cccc1C (stereo not given)	none (no result: APJ antagonist, APJ agonist, CXCR6 inh, CCR6 antagonist)
CC(Oc1ccccc1)C(=O)Nc1ccc(C(N)=O)cc1 (stereo not given)	none
O=c1c2cc([N+](=O)[O-])cc([N+](=O)[O-])c2[nH]n1-c1ccccc1	APJ antagonist 41, CCR6 antagonist 56 | APJ antag confirm 76
NC1=C(c2ccc(F)cc2)C(=O)CS1	none
CCN1C(=O)/C(=C\C=C2/C=CC=CN2CC)SC1=S	APJ antagonist 65, CXCR6 inh 54, CCR6 antagonist 64 | APJ antag confirm 122
NS(=O)(=O)c1ccc(NNC(=O)c2ccc(Br)o2)c([N+](=O)[O-])c1	APJ antagonist 52, CCR6 antagonist 69 | APJ antag confirm 82
S=c1nc(SCc2ccccc2)[nH]c2ccccc12	none
COc1ccc2[nH]cc(CCn3ccc(=O)c(C)c3C)c2c1	none
Fc1cccc(NC(=S)Nc2cccnc2)c1	none
CC1(C)C(=O)OC(c2cccn2-c2ccc([N+](=O)[O-])cc2)C2(CCCCC2)C1=O (stereo not given)	none
Cc1c(Cl)cccc1NC(=S)NNc1ncc(C(F)(F)F)cc1Cl	APJ antagonist 72, CXCR6 inh 53, CCR6 antagonist 87 | APJ antag confirm 117
O=C(Nc1ccccc1Cl)N1C2CCC1CC(O)(c1cccnc1)C2 (stereo not given)	none
COc1cc(/C=N/NS(=O)(=O)c2ccc(C)c([N+](=O)[O-])c2)cc([N+](=O)[O-])c1O	APJ antagonist 50 | APJ antag confirm 60
CCOC(=O)C1=CN(c2cccc(F)c2)C=C(C(=O)OCC)C1c1cc(OC)c(O)c([N+](=O)[O-])c1	APJ antagonist 44 | APJ antag confirm inactive
CC(C)C(NC(=O)c1cccs1)C(=O)NC1=NCCS1 (stereo not given)	none
CC1CCCCN1CCNC(=O)c1ccc2c(=O)n(CCc3ccccc3)c(=O)[nH]c2c1 (stereo not given)	none
CCOC(=O)c1cnc(Nc2nc3ccccc3o2)nc1CSC(=S)N(CC)CC	APJ antagonist 46 | APJ antag confirm inactive
COc1ccc(C(=O)CC(Nc2ccc([N+](=O)[O-])cc2)c2ccc(OC)cc2)cc1 (stereo not given)	none
CCN(CC)CCCn1c2c(c(SCC(=O)Nc3cc(OC)cc(OC)c3)nc1=O)CCC2	APJ antagonist 55 | APJ antag confirm inactive
O=C(O)c1cccc(Nc2ccc([N+](=O)[O-])c3nonc23)c1	APJ antagonist 41, CCR6 antagonist 58 | APJ antag confirm 78
COc1ccc(C(=O)/C=C/C(=O)N(CC(=O)NC2CCCCC2)CC2CCCO2)c(O)c1 (stereo not given)	APJ antagonist 56, CXCR6 inh 68, CCR6 antagonist 87 | APJ antag confirm 110
CCOC(=O)C1CCCN(c2c(NCCN(CC)c3ccccc3)c(=O)c2=O)C1 (stereo not given)	APJ antagonist 40 | APJ antag confirm inactive
O=C(NNc1c2ccccc2nc2ccccc12)c1ccc(O)cc1	APJ antagonist 41, CCR6 antagonist 57 | APJ antag confirm 69
COc1cccc(OCc2cc(C(=O)NC3CCOCC3)no2)c1	none
CC1=C(C(=O)OCC2CCCO2)C(c2ccccc2OC(C)C)C2=C(CC(c3ccco3)CC2=O)N1 (stereo not given)	none
CSc1nc(C)c(C(=O)C[n+]2ccccc2C)cc1C#N	none
O=[N+]([O-])/C=C/c1cn(Cc2ccccc2)c2ccccc12	none
O=C(O)c1ccc(Nc2ccc([N+](=O)[O-])c3nonc23)cc1	APJ antagonist 42, CCR6 antagonist 59 | APJ antag confirm 76
COc1cc([N+](=O)[O-])cc(/C=N/NC(=O)C(O)(c2ccccc2)c2ccccc2)c1O	APJ antagonist 47 | APJ antag confirm inactive
CCOC(=O)c1cnc2c(C)cccc2c1Nc1cccc(C(=O)O)c1	none
O=C(NNc1ncc(C(F)(F)F)cc1Cl)c1c(Cl)cccc1Cl	none | APJ antag confirm 65
OC(c1ccc(Cl)c(F)c1)c1ncc(-c2ccc(Oc3ccccc3)cc2)[nH]1 (stereo not given)	none (no result: APJ antagonist, APJ agonist, CCR6 antagonist)
